From ChEMBL document CHEMBL1124672, “A minor modification of residue 1 in potent vasopressin antagonists dramatically reduces agonist activity” (J Med Chem, 1989) come the findings set out here.

SMILES strings stand for the structures. Numbered stars: 1 amine (or outer) side, 2 acyl side, 3 side chain; on linkers, the order of the positions; unused ones are H or OH. Bridge positions count the residues as written; N and C are the ends. Square brackets hold non-standard residues; d marks the D form. Peptide text beside a SMILES is read from it. X1 = O=C(CC1(S[*:2])CCCCC1)[*:1]

Data set [1] is described as follows: Compound was evaluated for inhibition of vasopressin-stimulated adenylate cyclase in human medullary preparation. An outline of the steps:
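Human renal medullary tissue; inhibition of vasopressin-stimulated adenylate cyclase, reported as inhibition constant Ki.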

Data set [2] has as its system Canis familiaris. As to the kind of experiment: Compound was tested for the maximum urine osmolality with a dose of 100 ug/kg compound in dog. The note with it: in vivo, 0.1 mg/kg. The class given is ADME, organism-based, Canis lupus familiaris. An outline of the steps:
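Adult female mongrel dogs, lightly restrained supine, food withheld 18 h, water-loaded (tap water 5% body weight by gavage). 3% dextrose infused intravenously until Uosm below 70 mOsm/kg H2O, then matched to urine output. After 20 min baseline, indomethacin 2 mg/kg load + 3 mg/kg per h for 20 min, then single i.v. bolus 100 µg/kg or vehicle. Uosm by freezing point depression, every 10 min for 3 h; maximum Uosm, mean ±SE.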

The test system of a further data set is Rattus norvegicus. As to the kind of experiment: Effective dose of compound required to lower urine osmolality to 300 mOsm/kg H2O in rat. The class given is functional. An outline of the steps: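 Hydropenic rat model. ED300 (µg/kg) is the dose reducing urine osmolality from hydropenic levels to plasma osmolality level, 300 mOsm/kg H2O.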
The test system of data set [3] is Canis familiaris. The data set is described as follows: Compound was tested for the maximum urine osmolality with a dose of 100 ug/kg compound in dog. The data set is classed as ADME, organism-based, Canis lupus familiaris. Particulars: in vivo, 0.1 mg/kg. An outline of the steps: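 Adult female mongrel dogs, fasted 18 h with water allowed, hydrated orally with tap water (5% body weight), bladder-catheterized. 3% dextrose iv to baseline water diuresis (Uosm <70 mOsm/kg H2O). Indomethacin 2 mg/kg load + 3 mg/kg per h. Single iv bolus of 100 µg/kg peptide or vehicle. Uosm by freezing point depression every 10 min for 3 h; maximum value, mean ±SE.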

Data set [4] has as its system Vasopressin V2 receptor (Sus scrofa). As to the kind of experiment: Binding affinity of compound towards Vasopressin receptor by binding [3H]LVP to pig renal medullary preparation. Particulars: Renal medulla.

With `CCOc1ccc(C[C@H]2NC(=O)CC3(CCCCC3)SSC[C@@H](C(=O)N3CCC[C@H]3C(=O)N[C@@H](CCCN=C(N)N)C(=O)NCC(N)=O)NC(=O)[C@H](CC(N)=O)NC(=O)[C@H](C(C)C)NC(=O)[C@H](Cc3ccccc3)NC2=O)cc1` ([dY](Et)FVNCPRG-NH2; linker N-5 via X1) [listing 1 of 2 here], in data set [1], the inhibition constant Ki amounted to 4.6 nM. Besides, the “Max Uosm” value in the data set on Canis familiaris [2] came to 1216 mOsmol kg-1.
The compound `CCOc1ccc(C[C@H]2NC(=O)CC3(CCC(C)CC3)SSC[C@@H](C(=O)N3CCC[C@H]3C(=O)N[C@@H](CCCN=C(N)N)C(N)=O)NC(=O)[C@H](CC(N)=O)NC(=O)[C@H](C(C)C)NC(=O)[C@H](Cc3ccccc3)NC2=O)cc1` (stereo in doubt; 3) yielded an ED300 in the data set with Rattus norvegicus of 0.022 mg/kg.
Compound `CCOc1ccc(C[C@H]2NC(=O)CC3(CCCCC3)SSC[C@@H](C(=O)N3CCC[C@H]3C(=O)N[C@@H](CCCNC(=N)N)C(N)=O)NC(=O)[C@H](CC(N)=O)NC(=O)[C@H](C(C)C)NC(=O)[C@H](Cc3ccccc3)NC2=O)cc1` ([dY](Et)FVNCPR-NH2; linker N-5 via X1) showed a Ki in data set [1] of 3.6 nM. Further, the “Max Uosm” value with Canis familiaris [2] was 1625 mOsmol kg-1.
In the data set with Rattus norvegicus, `CCOc1ccc(C[C@H]2NC(=O)CC3(CCCCC3)SSC[C@@H](C(=O)N3CCC[C@H]3C(=O)N[C@@H](CCCN=C(N)N)C(N)=O)NC(=O)[C@H](CC(N)=O)NC(=O)[C@H](C(C)C)NC(=O)[C@H](Cc3ccccc3)NC2=O)cc1` ([dY](Et)FVNCPR-NH2; linker N-5 via X1) returned an ED300 of 0.015 mg/kg.
For `CCOc1ccc(C[C@H]2NC(=O)CC3(CCC(C)CC3)SSC[C@@H](C(=O)N3CCC[C@H]3C(=O)N[C@@H](CCCNC(=N)N)C(N)=O)NC(=O)[C@H](CC(N)=O)NC(=O)[C@H](C(C)C)NC(=O)[C@H](Cc3ccccc3)NC2=O)cc1` (stereo in doubt; 2), the “Max Uosm” value with Canis familiaris [3] came out at 91 mOsmol kg-1.
For the compound `CCOc1ccc(C[C@H]2NC(=O)CC3(CCC(C)CC3)SSC[C@@H](C(=O)N3CCC[C@H]3C(=O)N[C@@H](CCCN=C(N)N)C(N)=O)NC(=O)[C@H](CC(N)=O)NC(=O)[C@H](C(C)C)NC(=O)[C@H](Cc3ccccc3)NC2=O)cc1` (stereo in doubt; 2), the ED300 in the data set on Rattus norvegicus came to 0.045 mg/kg.
In the case of `CCOc1ccc(C[C@@H]2NC(=O)CC3(CCC(C)CC3)SSC[C@H](C(=O)N[C@@H](CCCN=C(N)N)C(=O)N[C@@H](CCCN=C(N)N)C(N)=O)NC(=O)[C@H](CC(N)=O)NC(=O)[C@H](C(C)C)NC(=O)[C@H](Cc3ccccc3)NC2=O)cc1` (stereo partly specified), the inhibitory constant (Ki) in data set [1] stood at 3.9 nM. This compound displayed an ED300 in the data set with Rattus norvegicus of 0.046 mg/kg. In data set [4], this compound displayed a K Bind of 4.2 nM. Further, the “Max Uosm” value in the data set on Canis familiaris [2] came to 103 mOsmol kg-1.
As to `CCOc1ccc(C[C@H]2NC(=O)CC3(CCC(C)CC3)SSC[C@@H](C(=O)N3CCC[C@H]3C(=O)N[C@@H](CCCNC(=N)N)C(N)=O)NC(=O)[C@H](CC(N)=O)NC(=O)[C@H](C(C)C)NC(=O)[C@H](Cc3ccccc3)NC2=O)cc1` (stereo in doubt; 3), in the data set on Canis familiaris [2], the “Max Uosm” value amounted to 613 mOsmol kg-1.
Regarding `CCOc1ccc(C[C@H]2NC(=O)CC3(CCC(C)CC3)SSC[C@@H](C(=O)N3CCC[C@H]3C(=O)N[C@@H](CCCN=C(N)N)C(=O)NCC(N)=O)NC(=O)[C@H](CC(N)=O)NC(=O)[C@H](C(C)C)NC(=O)[C@H](Cc3ccccc3)NC2=O)cc1` (stereo partly specified) [listing 1 of 2 here], the ED300 in the data set on Rattus norvegicus stood at 0.025 mg/kg.
`CCOc1ccc(C[C@@H]2NC(=O)CC3(CCCCC3)SSC[C@H](C(=O)N[C@@H](CCCN=C(N)N)C(=O)N[C@@H](CCCN=C(N)N)C(N)=O)NC(=O)[C@@H](CC(N)=O)NC(=O)[C@H](C(C)C)NC(=O)[C@@H](Cc3ccccc3)NC2=O)cc1` yielded an inhibitory constant (Ki) in data set [1] of 4.5 nM. The compound also gave an ED300 in the data set with Rattus norvegicus of 0.0135 mg/kg. Also, the K Bind in data set [4] was determined as 4.5 nM. Moreover, in the data set on Canis familiaris [2], the “Max Uosm” value is recorded as 469 mOsmol kg-1.
For `CCOc1ccc(C[C@H]2NC(=O)CC3(CCCCC3)SSC[C@@H](C(=O)N3CCC[C@H]3C(=O)N[C@@H](CCCN=C(N)N)C(=O)NCC(N)=O)NC(=O)[C@H](CC(N)=O)NC(=O)[C@H](C(C)C)NC(=O)[C@H](Cc3ccccc3)NC2=O)cc1` ([dY](Et)FVNCPRG-NH2; linker N-5 via X1) [listing 2 of 2 here], in the data set on Rattus norvegicus, the ED300 came to 0.011 mg/kg.
In data set [1], `CCOc1ccc(C[C@H]2NC(=O)CC3(CCC(C)CC3)SSC[C@@H](C(=O)N3CCC[C@H]3C(=O)N[C@@H](CCCN=C(N)N)C(=O)NCC(N)=O)NC(=O)[C@H](CC(N)=O)NC(=O)[C@H](C(C)C)NC(=O)[C@H](Cc3ccccc3)NC2=O)cc1` (stereo partly specified) [listing 2 of 2 here] had a Ki of 4.3 nM. In addition, the “Max Uosm” value with Canis familiaris [2] worked out at 85 mOsmol kg-1.

One may read the Ki as a dissociation constant, usually derived from enzyme kinetics or from competition with a known ligand. A high value points to weaker binding.
